PMI act hi M6P = activators of human phosphomannose isomerase at near-saturating mannose 6-phosphate | P34949 | coupled PMI enzyme assay, resazurin fluorescence, 20 min; active compounds read high; 1 = untreated enzyme, 0 = substrate-free blank | activation factor at 20 µM | 0.34% of 190,000 active | AID 1216;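 active = activation factor of 2 or more at 20 µM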
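Test system: human PMI in coupled enzyme assay; Input: PMI at 15 ng/mL final; Medium: HEPES buffer, pH 7.4; Schedule: 20 min incubation at room temperature; Technique: resorufin fluorescence at Ex 544/Em 590 nm; Compound: 20 µM single dose; Probe or stimulus: Near-saturating mannose-6-phosphate, 1.0 mM.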
PMI activator = increases human mannose-6-phosphate isomerase activity. purified human PMI, coupled resazurin fluorescence, 20 min; active compounds read high; 1 = vehicle control, 0 substrate-free wells. P34949. activation factor at 20 µM. 0.005% of 190,000 active. AID 1214;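 active = activation factor of 2 or more at 20 µM, relative to plate controls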
GSH bead fluor = compound fluoresces at 488/530 nm on GSH beads | GSH beads flow cytometry, compound fluorescence 488/530 nm; active compounds read high | fluorescence (KMESF) at 10 µM | 0.25% of 190,000 active | AID 1776; in the data active = fluorescence above about 89;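 also: glutathione beads carrying GST-tagged Bcl family fusion proteins plus one bare bead set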
Avidin bead fluor = compound fluoresces at 488/530 nm on avidin beads. AID 1775. compound fluorescence 488/530 nm, flow cytometry; active compounds read high. fluorescence (KMESF) at 10 µM. 0.38% of 220,000 active; in the data active = fluorescence above about 47
Diaphorase act = diaphorase activation or chemical reduction counter-screen; activation factor at 20 µM; AID 1229; 0.005% of 190,000 active; Diaphorase/resazurin coupled assay, resorufin fluorescence, 16 min; active compounds read high; 1 = vehicle wells, 0 = NADH-free wells;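 active = diaphorase activity raised at least twofold by the compound at 20 µM; inactive = activation factor below 2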
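Assay system: Purified diaphorase enzyme from Clostridium kluyveri | Amount: Enzyme 0.07 U/mL final | Dosing: Compound 20 µM once, DMSO 1% | Timing: 16 min reaction at room temperature | Detection: Fluorescence, excitation 544 nm and emission 590 nm | Evaluation: Higher resorufin formation from activation or reduction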
NCF1 inh = blocks human p47phox regulatory protein of NADPH oxidases. p47phox/p22phox peptide binding, fluorescence polarization, 2 h. inhibition, % at 24.7 µM. 0.53% of 220,000 active;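 active = inhibition above about 30%, limit read from the data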
Target sequence (P14598 whole entry, looked up): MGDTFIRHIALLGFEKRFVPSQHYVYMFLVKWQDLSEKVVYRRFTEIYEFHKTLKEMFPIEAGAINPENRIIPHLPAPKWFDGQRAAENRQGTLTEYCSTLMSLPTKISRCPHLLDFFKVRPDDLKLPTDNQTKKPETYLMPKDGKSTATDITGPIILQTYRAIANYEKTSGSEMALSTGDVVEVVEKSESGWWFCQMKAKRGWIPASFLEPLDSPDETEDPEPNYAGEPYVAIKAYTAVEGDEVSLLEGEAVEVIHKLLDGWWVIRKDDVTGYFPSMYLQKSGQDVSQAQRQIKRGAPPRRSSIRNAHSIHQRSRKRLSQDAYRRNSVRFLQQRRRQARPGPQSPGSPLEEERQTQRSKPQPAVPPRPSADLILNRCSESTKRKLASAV
Numbers stand for hits; . = inactive; / = no result shown. An excerpt weighted towards active compounds, which were near 1.4% of everything screened.

SMILES	PMI act hi M6P	PMI activator	GSH bead fluor	Avidin bead fluor	Diaphorase act	NCF1 inh
Cc1ccc2c(c1)CC1(CN2C)C(=O)NC(=O)N(c2ccccc2C)C1=O (stereo not drawn)	.	.	.	.	.	.
CN1CCN(c2c(C#N)c(C(F)(F)F)nn2C)CC1	.	.	.	.	.	.
Cc1ccc2c(c1)CC1(CN2C)C(=O)NC(=O)N(c2cccc(C)c2C)C1=O (stereo not drawn)	.	.	.	.	.	.
CN(C)c1ccc(C=C2C(=O)NC(=S)NC2=O)cc1[N+](=O)[O-]	2.1	.	.	.	.	.
COc1ccccc1-n1c(O)c(C=Nc2c(C)n(C)n(-c3ccccc3)c2=O)c(=O)[nH]c1=O	.	.	261	.	.	.
O=C1NC(=O)C(CCc2ccncc2)(CCc2ccccn2)C(=O)N1c1ccc(Br)cc1 (stereo not drawn)	/	/	.	.	/	.
C=CCn1c(O)c(C=NCCN(C)C)c(=O)[nH]c1=O	.	.	.	.	.	.
O=C1CC(c2ccccc2)CN1 (stereo not drawn)	/	/	/	.	/	.
N#CC1(c2ccccc2)CCN(C2CC(=O)N(c3ccc(F)cc3)C2=O)CC1 (stereo not drawn)	.	.	.	.	.	.
O=C1CN=C(c2ccccc2)c2cc(Br)ccc2N1Cc1cc(=O)n2ccccc2n1	.	.	184	.	.	.
Cc1ccccc1-n1c(O)c(/C=N/N2CCOCC2)c(=O)[nH]c1=S	.	.	.	78	.	.
O=c1[nH]c(CN2CC=C(c3ccccc3)CC2)nc2scc(-c3ccccc3)c12	/	/	/	/	/	.
CC#CP(=O)(OC)C(O)(CF)c1ccccc1 (stereo not drawn)	.	.	.	.	.	.
O=C(CN1CCCCC1)c1cccc(Br)c1	.	.	.	.	.	.
O=C(CN1CCCCC1)c1ccccc1F	2.3	.	.	.	.	.
Cc1ccc(NP(=O)(Oc2ccccc2F)Oc2ccccc2F)cc1	.	.	.	48	.	.
CN1C(=O)C(=Cc2cc([N+](=O)[O-])ccc2N2CCCCC2)C(=O)N(C)C1=O	.	.	.	.	.	.
C[C@]12CC(=CO)C(=O)C[C@@H]1CC[C@@H]1[C@@H]2CC[C@@]2(C)[C@H]1CC[C@]2(C)O	.	.	.	.	.	.
CN1C(=O)C(=Cc2sc(=O)n(-c3ccccc3)c2N2CCCCC2)C(=O)N(C)C1=O	/	/	/	.	/	83
O=C(c1ccc(Br)cc1)C12CN3CN(CN(C3)C1)C2	.	.	.	.	.	.
Cc1ccc2c(c1)CC1(CN2C)C(=O)NC(=O)N(c2ccc(C)c(C)c2)C1=O (stereo not drawn)	.	.	256	.	.	.
CC1(C)CSC(Nc2ccc(F)c(Cl)c2)=N1	.	.	253	.	.	.
CC1(C)CN=C(Nc2ccc(F)c(Cl)c2)S1	/	/	/	.	/	.
CCN(CC)c1ccc(/C=C2/C(=O)NC(=O)N(CC3CCCO3)C2=O)cc1 (stereo not drawn)	.	.	.	.	.	.
CN(C)C(=O)Oc1cccc(NC(=O)c2ccccc2C(F)(F)F)c1	/	/	/	.	/	.
SMILES	PMI act hi M6P	PMI activator	GSH bead fluor	Avidin bead fluor	Diaphorase act	NCF1 inh
COc1cccc(C2(O)CCN(CC(=O)Nc3nc(C)cs3)CC2)c1	.	.	.	.	.	.
NNC(=O)CN1C(=O)CN=C(c2ccccc2)c2cc(Br)ccc21	/	/	/	.	/	.
CCN(CC)c1ccc(/C=C2\C(=O)NC(=O)N(Cc3ccco3)C2=O)cc1	.	.	.	.	.	126
c1ccc2c(c1)[nH]c1cnccc12	.	.	.	.	.	.
S=C1CN=C(c2ccccc2Cl)c2cc(Cl)ccc2N1	.	.	119	.	.	.
CC1=NN(c2ccccc2)C(=O)C1/C=C1\C(=O)NC(=O)N(c2ccc(C)c(C)c2)C1=O (stereo not drawn)	.	.	.	.	.	.
CN(C)CCN=Cc1c(O)n(-c2cccc(C(F)(F)F)c2)c(=O)[nH]c1=O	.	.	266	.	.	.
CCOC(=O)c1c(C)n(Cc2ccc3c(c2)OCO3)c2ccc(O)cc12	.	.	249	.	.	.
CCOC(=O)c1c(/N=C/C2C(=O)NC(=S)NC2=O)sc2c1CCC2	2.1	.	.	.	.	.
COC(=O)c1c(C)n(Cc2ccc3c(c2)OCO3)c2ccc(O)cc12	.	.	.	.	.	.
O=C1NC(=O)N(Cc2ccc(F)cc2)C(=O)/C1=C\C=C\c1ccco1	/	/	/	.	/	.
O=C(CN1CCCCC1)c1ccccc1Cl	2	.	.	.	.	.
CC1=CC(=C2C(=O)NC(=S)NC2=O)C=C(C(F)(F)F)N1Cc1ccccc1	2	.	.	.	.	.
Cc1c2ccncc2c(C)c2c1[nH]c1ccccc12	.	.	.	.	.	95
CN(C)c1ccc(C=C2C(=O)NC(=O)NC2=O)cc1[N+](=O)[O-]	.	.	.	.	.	.
CCC(C)N1C(=O)/C(=C/c2ccc3c(c2)CCN3CCCCl)C(=O)NC1=S (stereo not drawn)	.	.	.	.	.	38
C=CCn1c(O)c(C(C)=NCCc2ccccc2)c(=O)[nH]c1=O	.	.	.	51	.	.
O=C(c1ccc2c(c1)ncn2-c1ccc(F)cc1F)N1CCC2(CC1)OCCO2	.	.	.	.	.	43
CCN(CC)CCNCC(=O)Nc1ccc(Cl)cc1C(=O)c1ccccc1	.	.	.	.	.	.
CC(C)CN1CCN(Cc2ccc(C(F)(F)F)cc2)CC1CCO (stereo not drawn)	/	/	/	.	/	.
O=c1[nH]c(=S)n(-c2ccc(F)cc2)c(O)c1/C=N/N1CCOCC1	/	/	/	.	/	.
COc1ccc(C(=O)C23CN4CN(CN(C4)C2)C3)cc1	.	.	.	51	.	.
Cc1ccc2c(c1)CC1(CN2C)C(=O)NC(=O)N(CCc2ccccc2)C1=O (stereo not drawn)	2.1	.	.	.	.	.
Cc1c(N=Nc2c(O)n(C)c(=O)n(C)c2=O)c(=O)n(-c2ccccc2)n1C	.	.	.	.	.	.
CN(C)C(=O)Nc1cccc(OC(=O)N(C)C)c1	.	.	.	178	.	.
O=C1NC(=O)N(Cc2ccccc2)C(=O)/C1=C\c1ccco1	2.3	.	.	.	.	.
CNC(=S)NC1CC2CCCC(C1)N2CC(C)C (stereo not drawn)	.	.	.	.	.	40
CCCCc1ncc(CN2CCCC(C(=O)c3ccc(SC)cc3)C2)[nH]1 (stereo not drawn)	.	.	.	.	.	.

Screening data (PubChem)
